We go through one compound from ChEMBL document CHEMBL2434820, “Design, synthesis, and biological evaluation of novel 2-ethyl-5-phenylthiazole-4-carboxamide derivatives as protein tyrosine phosphatase 1B inhibitors with improved cellular efficacy” (Eur J Med Chem, 2013).

Molecules are shown by their SMILES.

The target in assay [1] is T1, M-phase inducer phosphatase 2 (Homo sapiens, UniProt P30305).
T1 sequence (P30305 whole entry): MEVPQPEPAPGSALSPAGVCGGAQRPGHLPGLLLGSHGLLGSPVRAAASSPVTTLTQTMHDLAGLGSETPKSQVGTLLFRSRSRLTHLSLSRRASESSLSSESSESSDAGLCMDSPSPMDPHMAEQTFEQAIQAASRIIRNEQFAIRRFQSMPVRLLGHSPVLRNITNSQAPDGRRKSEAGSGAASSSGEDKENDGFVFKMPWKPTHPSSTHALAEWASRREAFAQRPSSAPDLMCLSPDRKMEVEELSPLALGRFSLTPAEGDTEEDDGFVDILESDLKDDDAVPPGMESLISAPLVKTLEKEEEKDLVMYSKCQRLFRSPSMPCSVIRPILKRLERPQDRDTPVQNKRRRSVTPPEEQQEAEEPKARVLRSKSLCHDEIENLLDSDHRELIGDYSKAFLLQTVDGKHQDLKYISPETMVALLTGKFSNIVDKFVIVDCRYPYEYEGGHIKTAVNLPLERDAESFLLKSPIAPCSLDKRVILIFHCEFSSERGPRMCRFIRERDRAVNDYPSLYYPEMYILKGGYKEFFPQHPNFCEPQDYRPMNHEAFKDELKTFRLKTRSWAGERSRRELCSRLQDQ
As to the kind of experiment: Inhibition of CDC25B (unknown origin).

The target in assay [2] is T2, Tyrosine-protein phosphatase non-receptor type 1 (Homo sapiens) (UniProt P18031).
T2 sequence (whole entry): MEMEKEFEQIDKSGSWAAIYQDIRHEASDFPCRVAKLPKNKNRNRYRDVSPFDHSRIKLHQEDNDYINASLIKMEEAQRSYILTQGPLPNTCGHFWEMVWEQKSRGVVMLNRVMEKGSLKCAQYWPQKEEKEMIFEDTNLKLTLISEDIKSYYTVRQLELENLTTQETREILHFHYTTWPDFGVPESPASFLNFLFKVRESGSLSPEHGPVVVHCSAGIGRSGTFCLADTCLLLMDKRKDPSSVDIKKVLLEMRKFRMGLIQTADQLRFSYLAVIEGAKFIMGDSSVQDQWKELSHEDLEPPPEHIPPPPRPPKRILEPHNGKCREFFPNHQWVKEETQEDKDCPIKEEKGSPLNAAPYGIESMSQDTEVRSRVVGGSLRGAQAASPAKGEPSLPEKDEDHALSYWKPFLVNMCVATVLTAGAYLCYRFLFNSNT
As to the kind of experiment: Inhibition of PTP1B (unknown origin) expressed in CHO cells over-expressing human IR assessed as increase in insulin-mediated IR-beta phosphorylation preincubated for 2 hrs followed by insulin challenge for 10 mins by Western blotting analysis. The format is cell-based. A digest of the protocol:
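CHO cells overexpressing human IR, grown in Ham's F-12 with 10% FBS at 37 °C, 5% CO2. Cells were serum-starved 2 h, then exposed to compound for 2 h (0.2% DMSO vehicle; 1 mM sodium orthovanadate as positive control). They were then stimulated with 10 nM insulin for 10 min. Lysates were run on 8% SDS-PAGE and immunoblotted with anti-pTyr, using β-actin as the loading control.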
In general terms: A western blot detects proteins with antibodies after separation by electrophoresis.

The target in assay [3] is T3, Tyrosine-protein phosphatase non-receptor type 1 (Rattus norvegicus) (UniProt P20417).
T3 sequence (whole entry): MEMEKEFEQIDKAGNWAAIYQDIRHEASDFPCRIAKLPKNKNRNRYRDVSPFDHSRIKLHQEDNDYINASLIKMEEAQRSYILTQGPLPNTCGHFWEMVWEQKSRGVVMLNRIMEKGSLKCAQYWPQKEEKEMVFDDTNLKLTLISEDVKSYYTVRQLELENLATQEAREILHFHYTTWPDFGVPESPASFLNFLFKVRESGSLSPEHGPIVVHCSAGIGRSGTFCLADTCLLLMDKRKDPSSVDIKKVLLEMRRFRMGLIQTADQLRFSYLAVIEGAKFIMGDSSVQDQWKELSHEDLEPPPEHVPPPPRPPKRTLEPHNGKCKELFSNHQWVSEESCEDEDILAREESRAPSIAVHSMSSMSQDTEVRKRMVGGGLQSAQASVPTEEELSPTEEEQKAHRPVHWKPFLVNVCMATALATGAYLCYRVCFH
Kind of assay: Inhibition of PTP1B in rat L6 cells assessed as insulin-induced Akt phosphorylation preincubated for 2 hrs followed by insulin challenge for 10 mins by Western blotting analysis. In kind it is cell-based. A digest of the protocol: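 Rat L6 myoblasts were differentiated in DMEM with 2% FBS and used as myotubes 5–7 days later. They were serum-starved 2 h, treated with compound 2 h (0.2% DMSO vehicle), then given 10 nM insulin for 10 min. Lysates were run on 8% SDS-PAGE and immunoblotted for phospho-Akt (Ser473), with β-actin as loading control.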

For the compound `O=C(CCc1c[nH]c2ccccc12)N[C@@H](Cc1ccc(OCc2ccccc2)cc1)c1nc(C(=O)Nc2cc(F)ccc2C(=O)O)c(-c2ccccc2)s1`, the midpoint of inhibition in assay [1], the IC50, lay at 1620 nM. The inhibition entry in assay [2] and in assay [3] was “Dose-dependent effect” in each case.
